Data as given in ChEMBL document CHEMBL3351606, “Targeting (cellular) lysosomal acid ceramidase by B13: design, synthesis and evaluation of novel DMG-B13 ester prodrugs” (Bioorg Med Chem, 2014).
Converted amounts (≈) assume the structure as drawn. The source made the active and inactive calls. No cut-off for these calls is given here.

How the values were obtained:
[1] = tested on: Alkaline ceramidase 2 (Homo sapiens); assay: Inhibition of AlkCDase in human HeLa cells expressing […] assessed as fold increase in Sph level at 10 uM after 1 hr by LC-MS/MS analysis
[2] = target: Neutral ceramidase (Homo sapiens) (UniProt Q9NR71); assay: Inhibition of NCDase in human MCF7 cells assessed as release of [3H] palmitic acid at 10 uM after 1 hr
[3] = target: T1, Sphingomyelin phosphodiesterase (Homo sapiens) (UniProt P17405); assay: Inhibition of lysosomal ASMase activity in human MCF7 cells assessed as [methyl-14C]choline release at 10 uM after 1 hr; format: cell-based
T1 sequence (whole entry): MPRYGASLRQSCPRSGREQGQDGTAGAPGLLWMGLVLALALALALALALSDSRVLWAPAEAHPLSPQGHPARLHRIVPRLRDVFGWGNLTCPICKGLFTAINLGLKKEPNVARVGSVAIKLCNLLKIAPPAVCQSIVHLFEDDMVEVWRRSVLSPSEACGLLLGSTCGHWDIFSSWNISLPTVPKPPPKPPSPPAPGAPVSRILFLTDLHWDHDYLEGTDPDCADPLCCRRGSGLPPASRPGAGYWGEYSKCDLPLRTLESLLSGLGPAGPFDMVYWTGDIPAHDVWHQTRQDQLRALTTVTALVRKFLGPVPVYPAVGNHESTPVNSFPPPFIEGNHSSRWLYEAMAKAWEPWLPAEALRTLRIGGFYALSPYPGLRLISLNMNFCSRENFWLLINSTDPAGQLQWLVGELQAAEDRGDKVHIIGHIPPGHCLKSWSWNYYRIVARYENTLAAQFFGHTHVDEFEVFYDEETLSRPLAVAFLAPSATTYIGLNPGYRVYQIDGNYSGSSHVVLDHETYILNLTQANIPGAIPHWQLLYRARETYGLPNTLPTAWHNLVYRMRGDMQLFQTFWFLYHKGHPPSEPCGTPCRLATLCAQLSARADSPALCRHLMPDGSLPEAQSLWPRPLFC
In short: (§1)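 MCF7 cells treated 1 h with compound or vehicle, lysed in 0.2% Triton X-100/50 mm Tris-HCl pH 7.4 with EDTA and protease/phosphatase inhibitors; clarified lysate incubated with 100 µM porcine brain SM plus choline-[methyl-14C] SM in Triton micelles, 250 mM sodium acetate pH 5.0, 1.0 mM EDTA, 30 min at 37 °C; aqueous-phase 14C counted after Folch extraction; triplicates, % control.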

[4] = tested on: MCF7; assay: Reduction in Sph level in human MCF7 cells at 1 uM after 5 hrs by LC-MS/MS analysis; format: ADME, cell-based; conditions: MCF7, 5 h
[5] = tested on: MCF7; assay: Reduction in Sph level in human MCF7 cells at 1 uM after 1 hr by LC-MS/MS analysis; format: ADME, cell-based; conditions: MCF7, 1 h, read-out: INH
In short: (§2)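 MCF7 cells treated 1 h with compound or ethanol vehicle; pellets spiked with internal standards, lipids extracted and Sph and total Cer quantified by LC–MS/MS in MRM mode, expressed as pmol per nmol lipid phosphate and as % of control; duplicates.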

[6] = Toxicity in rat; format: organism-based; conditions: in vivo
[7] = tested on: MCF7; assay: Drug uptake in human MCF7 cells assessed as drug level at 10 uM after 24 hrs by LC-MS/MS analysis; format: ADME, cell-based; conditions: mcf7, 24 h
In short: (§3)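 MCF7 cells (RPMI 1640, 10% FBS) treated with test compound or vehicle (ethanol) over a time course up to 24 h; after washing with cold PBS and scraping, pellets spiked with internal standards, lipids extracted (ethyl acetate/isopropanol/water) and compounds quantified by LC–MS/MS in positive MRM mode against calibration curves, normalized to lipid phosphate; duplicates.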

[8] = target: Neutral ceramidase (Homo sapiens) (UniProt Q9NR71); assay: Inhibition of NCDase in human HeLa cells expressing ASAH2 assessed as increase in Sph level at 10 uM after 1 hr by LC-MS/MS analysis; format: cell-based
In short: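 HeLa cells stably carrying ACER2, ASAH2 or empty vector, grown to 60% confluence, given tetracycline 5 ng/mL overnight, then treated 1 h with compound (1 or 10 µM) or ethanol; sphingolipids extracted and Sph measured by LC–MS/MS per nmol lipid phosphate, also given as Sph ratio of ACER2 or ASAH2 cells to vector cells.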

[9] = target: T1, Sphingomyelin phosphodiesterase (Homo sapiens); assay: Inhibition of lysosomal ASMase activity in human MCF7 cells assessed as [methyl-14C]choline release at 1 uM after 1 hr; format: cell-based
In short: as §1

[10] = tested on: Alkaline ceramidase 2 (Homo sapiens); assay: Inhibition of AlkCDase in human HeLa cells expressing […] assessed as fold increase in Sph level at 1 uM after 1 hr by LC-MS/MS analysis
[11] = target: T2, Acid ceramidase (Homo sapiens) (UniProt Q13510); assay: Inhibition of ACDase in human MCF7 cell lysate using [9,10-3H] De-C16-Cer substrate at 20 uM after 1 hr by scintillation counting analysis; format: cell-free
T2 sequence (whole entry): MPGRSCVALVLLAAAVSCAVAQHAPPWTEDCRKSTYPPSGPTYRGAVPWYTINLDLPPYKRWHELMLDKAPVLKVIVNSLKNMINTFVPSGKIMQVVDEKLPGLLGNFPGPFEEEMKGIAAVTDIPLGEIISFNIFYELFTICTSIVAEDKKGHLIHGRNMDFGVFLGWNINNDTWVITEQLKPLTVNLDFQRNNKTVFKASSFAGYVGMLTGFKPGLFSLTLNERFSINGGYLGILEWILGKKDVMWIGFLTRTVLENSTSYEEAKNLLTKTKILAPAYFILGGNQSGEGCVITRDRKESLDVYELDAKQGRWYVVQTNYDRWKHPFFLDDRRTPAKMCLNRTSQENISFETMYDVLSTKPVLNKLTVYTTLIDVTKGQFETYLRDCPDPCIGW
In short: (§4)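 ACDase activity in MCF7 lysate (pH 4.5): [9,10-3H] D-e-C16-Cer and compound dried with 0.2% Triton X-100/0.4% cholate, then protein and 0.2 M acetate buffer with 0.5% Triton X-100 (pH 4.5) added; 1 h at 37 °C, stopped with Dole's solution; released [3H]palmitic acid scintillation-counted, pmol/mg protein/h, % control; duplicates.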

[12] = tested on: MCF7; assay: Reduction in alpha-ACDase level in human MCF7 cells at 1 uM by Western blot analysis
[13] = Solubility in water at 25 degC; format: physicochemical
[14] = target: T2, Acid ceramidase (Homo sapiens); assay: Inhibition of ACDase in human MCF7 cells at 10 uM after 1 hr by cellular/scintillation counting analysis; format: cell-based
In short: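 MCF7 cells treated 1 h with compound or vehicle, washed in cold PBS and scraped; lysate ACDase activity then measured at pH 4.5 with [9,10-3H] D-e-C16-Cer, 1 h at 37 °C, released [3H]palmitic acid counted; pmol/mg protein/h, % control; quadruplicates.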

[15] = tested on: MCF7; assay: Induction in Cer level in human MCF7 cells at 10 uM after 1 hr by LC-MS/MS analysis; format: functional
In short: as §2

[16] = tested on: Alkaline ceramidase 2 (Homo sapiens); assay: Inhibition of AlkCDase in human HeLa cells expressing […] assessed as increase in Sph level at 10 uM after 1 hr by LC-MS/MS analysis
[17] = tested on: MCF7; assay: Reduction in Sph level in human MCF7 cells at 10 uM after 1 hr by LC-MS/MS analysis; format: ADME, cell-based; conditions: MCF7, 1 h
In short: as §2

[18] = target: T2, Acid ceramidase (Homo sapiens); assay: Inhibition of ACDase in human MCF7 cell lysate using [9,10-3H] De-C16-Cer substrate at 50 uM after 1 hr by scintillation counting analysis; format: cell-free
In short: as §4

[19] = tested on: MCF7; assay: Effect on lysosomal stability in human MCF7 cells assessed as recovery of Lysotracker Red uptake at 10 uM after 5 hrs by FACS analysis; format: functional, cell-based
In short: (§5)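 MCF7 cells seeded overnight, medium switched to 2% FBS with compound in ethanol or ethanol alone, 1 or 5 h at 37 °C, then Lysotracker Red DND-99 200 nM for 30 min at 37 °C. Cells trypsinized, washed and analysed by FACS (564–606 nm), at least 10,000 events per sample; lower fluorescence read as higher lysosomal pH; triplicates, % of control.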

[20] = tested on: MCF7; assay: Reduction in alpha-ACDase level in human MCF7 cells at 10 uM by scintillation counting analysis; format: functional, cell-based; conditions: in the assay text read “Western blot analysis” for “scintillation counting analysis”, TDE = time-dependent effect
In short: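 MCF7 cells treated 1 and 5 h with compound or vehicle; lysates (35 µg protein) run on SDS gels, blotted, probed with mouse monoclonal anti-ACDase and HRP secondary; bands of the cleaved alpha-ACDase chain quantified by densitometry, normalized to actin, % control.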

[21] = tested on: MCF7; assay: Effect on lysosomal stability in human MCF7 cells assessed as increase in Lysotracker Red uptake at 10 uM after 5 hrs by FACS analysis; format: ADME, cell-based; conditions: mcf7, 5 h
In short: as §5

[22] = tested on: MCF7; assay: Drug formation in human MCF7 cells treated with LCL522 up to 2 to 5 hrs by LC-MS/MS analysis; format: ADME, cell-based
In short: as §3

[23] = target: T2, Acid ceramidase (Homo sapiens); conditions: MCF7, 50 uM
[24] = target: T2, Acid ceramidase (Homo sapiens); conditions: MCF7, 50 uM; remark: listed apart in the source
[25] = tested on: MCF7; assay: Reduction in Sph level in human MCF7 cells at 30 uM by LC-MS/MS analysis; format: functional, cell-based
[26] = target: T2, Acid ceramidase (Homo sapiens); conditions: MCF7, 50 uM; remark: listed apart in the source
[27] = target: T3, Acid ceramidase (Homo sapiens, UniProt Q13510); assay: Inhibition of ACDase in human MCF7 cell lysate using [9,10-3H] De-C16-Cer substrate after 1 hr by scintillation counting analysis
T3 sequence (Q13510 whole entry): T2 sequence (whole entry)

[28] = tested on: MCF7; assay: Induction in Cer level in human MCF7 cells at 50 uM after 1 hr by LC-MS/MS analysis; format: functional
[29] = tested on: MCF7; assay: Reduction in Sph level in human MCF7 cells at 50 uM after 24 hrs by LC-MS/MS analysis; format: functional; conditions: MCF7, 24 h
[30] = tested on: MCF7; assay: Induction in Cer level in human MCF7 cells at 50 uM after 24 hrs hr by LC-MS/MS analysis; format: functional
[31] = tested on: MCF7; assay: Reduction in Sph level in human MCF7 cells at 50 uM after 5 hrs by LC-MS/MS analysis; format: functional; conditions: MCF7, 5 h
[32] = tested on: Alkaline ceramidase 2 (Homo sapiens); assay: Inhibition of AlkCDase in microsomes of human HeLa cells using D-e-C18:1-Cer substrate up to 250 uM after 30 mins
[33] = tested on: MCF7; assay: Drug formation in human MCF7 cells treated with LCL596 up to 2 to 5 hrs by LC-MS/MS analysis; format: ADME, cell-based
In short: as §3

Chain of Neutral ceramidase (Homo sapiens) (Q9NR71 whole entry): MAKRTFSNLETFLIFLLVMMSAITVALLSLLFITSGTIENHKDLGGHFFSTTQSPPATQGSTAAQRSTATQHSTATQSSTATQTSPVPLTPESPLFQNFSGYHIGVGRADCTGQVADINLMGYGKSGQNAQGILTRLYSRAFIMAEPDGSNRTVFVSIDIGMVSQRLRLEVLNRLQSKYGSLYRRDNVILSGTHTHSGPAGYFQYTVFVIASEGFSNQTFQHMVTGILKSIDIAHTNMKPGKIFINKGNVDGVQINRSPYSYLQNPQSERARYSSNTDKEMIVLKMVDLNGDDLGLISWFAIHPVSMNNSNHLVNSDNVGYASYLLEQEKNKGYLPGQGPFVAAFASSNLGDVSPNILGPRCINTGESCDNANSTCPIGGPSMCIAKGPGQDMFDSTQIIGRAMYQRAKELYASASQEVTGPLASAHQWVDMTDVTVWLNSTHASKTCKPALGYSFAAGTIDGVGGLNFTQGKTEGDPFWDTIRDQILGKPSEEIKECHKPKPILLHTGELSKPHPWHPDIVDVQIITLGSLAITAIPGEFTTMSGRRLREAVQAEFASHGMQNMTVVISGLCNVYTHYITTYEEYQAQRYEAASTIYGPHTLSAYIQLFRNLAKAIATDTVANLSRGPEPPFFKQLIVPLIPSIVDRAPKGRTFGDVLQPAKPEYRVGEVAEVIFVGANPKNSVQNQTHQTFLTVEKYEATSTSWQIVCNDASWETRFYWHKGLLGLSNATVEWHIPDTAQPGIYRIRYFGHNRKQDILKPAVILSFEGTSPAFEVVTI

Compound: CCCCCCCCCCCCCC(=O)N[C@H](COC(=O)CN(C)C)[C@H](OC(=O)CN(C)C)c1ccc([N+](=O)[O-])cc1.Cl
- fold change (FC) [1]: 5
- inhibition [2]: inactive
- inhibition [3]: 85%
- inhibition at 1 µM [4]: 50%
- inhibition at 1 µM [5]: 80%
- LD50 [6]: 3900 mg/kg
- Drug uptake [7]: 27%
- inhibition [8]: inactive
- inhibition [9]: 30%
- fold change (FC) [10]: 2
- inhibition [11]: Active
- Activity [12]: inactive
- solubility [13]: 430 mg/mL
- inhibition [14]: Active
- Activity [15]: 130%
- inhibition [16]: Active
- inhibition at 10 µM [17]: 97%
- inhibition [18]: Active
- Activity [19]: Active
- inhibition [20]: tde

Compound: CCCCCCCCCCCCCC(=O)N[C@H](COC(=O)CN(C)C)[C@H](O)c1ccc([N+](=O)[O-])cc1.Cl
- Activity [21]: 180%
- LD50 [6]: 3900 mg/kg
- Drug uptake [7]: Active
- Drug metabolism [22]: metabolite_detected
- inhibition [11]: Active
- inhibition [14]: Active
- Activity [15]: inactive
- inhibition at 10 µM [17]: 60%
- inhibition [18]: Active

Compound: CCCCCCCCCCCCCC(=O)N[C@H](CO)[C@H](O)c1ccc([N+](=O)[O-])cc1
- inhibition [23]: 40%
- inhibition [24]: 20%
- inhibition [25]: Active
- inhibition [26]: 50%
- IC50 [27]: 27.7 µM
- Activity [28]: 140%
- Drug metabolism [22]: metabolite_detected
- inhibition at 50 µM [29]: 40%
- Activity [30]: 270%
- solubility [13]: 0.008 mg/mL (≈ 18.9 µM)
- inhibition [14]: Active
- inhibition at 50 µM [31]: 70%
- inhibition [18]: 95%
- inhibition [32]: inactive
- Activity [19]: inactive

Compound: CCCCCCCCCCCCCC(=O)N[C@H](CO)[C@H](OC(=O)CN(C)C)c1ccc([N+](=O)[O-])cc1.Cl
- LD50 [6]: 3900 mg/kg
- Drug uptake [7]: Active
- inhibition [11]: Active
- Drug metabolism [33]: metabolite_detected
- inhibition [14]: Active
- Activity [15]: inactive
- inhibition at 10 µM [17]: 60%
- inhibition [18]: Active
